Experimental data reported in publication PMC2592099 (Peptides, 2008).
Read-outs that look alike come from different tables or passages of the source.

Experiments:
U-87 MG cells = test: Peptide and peptide-platinate activity, modified MTT assay; type: cell-based; conditions: 24 hours, nonlinear curve fitting, n=3
How it was run: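 They were plated at 50,000 cells/mL one day before, then exposed to a concentration series of test compound for 24 h. Viability relative to untreated control was read by modified MTT (Aqueous One). IC50 came from nonlinear curve fit. n≥3.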

MMP-2 [1] = biological target: T1, MMP-2 (Homo sapiens, UniProt P08253); conditions: cited from earlier work
T1 sequence (P08253 110-660): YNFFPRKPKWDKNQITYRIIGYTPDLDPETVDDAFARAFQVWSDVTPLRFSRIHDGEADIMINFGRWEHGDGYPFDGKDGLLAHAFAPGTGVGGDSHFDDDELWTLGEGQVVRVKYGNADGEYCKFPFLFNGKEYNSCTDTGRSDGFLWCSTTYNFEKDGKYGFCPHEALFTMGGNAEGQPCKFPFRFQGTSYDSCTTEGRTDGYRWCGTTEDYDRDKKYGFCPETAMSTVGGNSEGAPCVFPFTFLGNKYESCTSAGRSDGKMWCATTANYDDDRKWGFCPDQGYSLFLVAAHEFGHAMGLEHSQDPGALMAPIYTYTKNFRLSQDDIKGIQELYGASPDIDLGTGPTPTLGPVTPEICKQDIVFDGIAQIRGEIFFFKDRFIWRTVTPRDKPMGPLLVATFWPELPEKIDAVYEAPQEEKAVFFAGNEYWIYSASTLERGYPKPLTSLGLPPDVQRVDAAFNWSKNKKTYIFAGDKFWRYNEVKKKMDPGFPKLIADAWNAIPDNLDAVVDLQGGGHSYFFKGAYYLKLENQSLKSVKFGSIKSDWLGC

MMP-2 [2] = biological target: T1, MMP-2; test: Peptide cleavage kinetics with activated MMP-2; type: biochemical; conditions: for Km / kcat: activated MMP-2 10 nM, Tris-HCl protease buffer pH 7.4, HPLC, n=3
How it was run: (§1)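 Reactions were stopped at set times with EDTA. Products were resolved by C18 reversed-phase HPLC (30–70% acetonitrile/0.1% TFA gradient, 15 min, 1 mL/min) with fluorescence and photodiode-array detection. Fragments were assigned against synthetic fragment retention times and confirmed by MALDI-MS. n≥3.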

MMP-9 = MMP-9 (Homo sapiens, UniProt P14780); test: Peptide cleavage kinetics with activated MMP-9; type: biochemical; conditions: for Km / kcat: activated MMP-9 10 nM, Tris-HCl protease buffer pH 7.4, HPLC, n=3
Chain of MMP-9 (P14780 107-707 limits assumed): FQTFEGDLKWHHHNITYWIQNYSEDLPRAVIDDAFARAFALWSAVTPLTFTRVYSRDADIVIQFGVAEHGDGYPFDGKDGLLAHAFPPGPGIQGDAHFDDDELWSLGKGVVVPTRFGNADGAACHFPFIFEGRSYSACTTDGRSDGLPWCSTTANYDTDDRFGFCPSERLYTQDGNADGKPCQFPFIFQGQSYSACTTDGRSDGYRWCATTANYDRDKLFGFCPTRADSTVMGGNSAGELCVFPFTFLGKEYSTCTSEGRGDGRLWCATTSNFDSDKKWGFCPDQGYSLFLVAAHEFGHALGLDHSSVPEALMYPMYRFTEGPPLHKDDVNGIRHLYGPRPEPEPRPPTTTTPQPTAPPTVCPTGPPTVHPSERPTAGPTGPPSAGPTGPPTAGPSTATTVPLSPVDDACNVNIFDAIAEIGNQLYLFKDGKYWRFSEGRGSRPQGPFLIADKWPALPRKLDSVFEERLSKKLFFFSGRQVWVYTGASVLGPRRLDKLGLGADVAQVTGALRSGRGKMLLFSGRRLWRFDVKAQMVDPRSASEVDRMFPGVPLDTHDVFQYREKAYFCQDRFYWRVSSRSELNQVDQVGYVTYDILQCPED
How it was run: as §1

Question: With `[Cl][Pt-2]([Cl])([Cl])[Cl].[K+].[K+]` [K2PtCl4, potassium tetrachloroplatinate] as the molecule, how does the IC50 (U-87 MG cells) read?
Answer: The IC50 was 70.7 ± 15 µM.

Question: With `N.N.[Cl][Pt][Cl]` [cisplatin] as the molecule, how does the IC50 (U-87 MG cells) read?
Answer: Its IC50 is 46.9 ± 15 µM.

Question: With GPAGLLG as the molecule, how does the cleavage site (MMP-2 [1]) read?
Answer: The cleavage site was “cleaved between glycine and leucine”.

Question: Which results are given for K*AGLLC-CONH2?
Answer: Km (MMP-2 [2]): 1400 ± 400 µM; kcat (MMP-2 [2]): 0.24 ± 0.08 s⁻¹; Km (MMP-9): 160 ± 100 µM; kcat (MMP-9): 0.04 ± 0.01 s⁻¹

Question: For K*PAGLLGC-CONH2, which Km (MMP-2 [2]) is on record?
Answer: Its Km is 1000 ± 500 µM.

Question: What about the kcat (MMP-2 [2]) of the same molecule?
Answer: The kcat was 10.7 ± 4.8 s⁻¹.

Question: What about the cleavage site (MMP-2 [2]; cleaved with MMP-2 for 2 hours, HPLC comparison with synthesized fragment K*PAG) of the same molecule?
Answer: Its cleavage site is “cleaved between glycine and leucine”.

Question: And the Km (MMP-9)?
Answer: The Km was 400 ± 100 µM.

Question: And the kcat (MMP-9)?
Answer: Its kcat is 9.6 ± 2.1 s⁻¹.

Question: And the cleavage site (MMP-9; cleaved with MMP-9 for 2 hours, HPLC comparison with synthesized fragment K*PAG)?
Answer: Its cleavage site is “cleaved between glycine and leucine”.
